# Most compounds without a hit are left out; they make up all but 3.7% or so of the library.
# AHR activator – AHR activators, primary screen, cell-based, luminescence, luciferase reporter, human; 320,000 compounds, 2.5% hits; activation, % at 5 µM; AHR-responsive luciferase reporter cells; in the data active means activation above about 47%;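 further: 0% = vehicle wells and 100% = reference agonist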
# SR-BI HDL uptake – inhibitors of SR-BI mediated HDL lipid uptake, primary screen, ldlA[mSR-BI] cells, fluorescence, single point; 320,000 compounds, 0.96% hits; inhibition, % at 12.5 µM; ldlA[mSR-BI] CHO cells, DiI-HDL uptake fluorescence, 3 h; AID 488896, 2010; Scavenger receptor class B member 1 (Mus musculus), Q61009;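 active means mean replicate inhibition of at least 70% and a set share of replicates each scoring 70 or more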;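 further: 0% = median of neutral control wells and 100% = median of positive control wells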
# Target sequence (Q61009 whole entry, looked up): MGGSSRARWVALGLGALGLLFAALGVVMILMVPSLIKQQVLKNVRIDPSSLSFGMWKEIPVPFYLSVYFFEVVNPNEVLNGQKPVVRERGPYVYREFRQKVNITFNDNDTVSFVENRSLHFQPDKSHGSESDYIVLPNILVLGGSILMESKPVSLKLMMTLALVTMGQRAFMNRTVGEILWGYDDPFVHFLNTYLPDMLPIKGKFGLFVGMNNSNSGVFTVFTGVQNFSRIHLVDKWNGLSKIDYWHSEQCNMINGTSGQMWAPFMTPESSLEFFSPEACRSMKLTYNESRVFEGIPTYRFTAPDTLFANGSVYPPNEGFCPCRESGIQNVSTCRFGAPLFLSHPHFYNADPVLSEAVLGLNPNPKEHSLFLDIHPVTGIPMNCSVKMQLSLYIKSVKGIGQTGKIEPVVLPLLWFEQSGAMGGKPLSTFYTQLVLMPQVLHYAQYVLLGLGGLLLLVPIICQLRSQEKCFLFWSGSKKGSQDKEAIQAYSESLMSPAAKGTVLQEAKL
# FXN GAA850 act – FXN promoter activators, primary screen, cell-based, luciferase luminescence, HEK293 lucGAA850 | 360,000 compounds, 0.56% hits | activation, % at 6 µM | HEK293 lucGAA850 FXN promoter luciferase reporter, 24 h; percent of 10 µM SAHA response | AID 540364, 2011;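 active means activation above the average of all compounds screened plus 3 SD, cutoff fixed separately per campaign, cut at about 7.5% in these data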;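 further: 0% = DMSO wells and 100% = 10 µM SAHA wells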
# SR-BI DiI-HDL act – activators of SR-BI mediated DiI-HDL uptake, primary screen, ldlA[mSR-BI] CHO cells, DiI fluorescence | 3 h; 100 = double the neutral-control signal | activation, % at 12.5 µM | 320,000 compounds, 0.096% hits;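 active means mean replicate activation of at least 60% and every replicate at or above 60%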;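 further: 0% = median plate neutral-control signal and 100% = twice that signal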
#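 Test system: SR-BI-overexpressing, LDLR-lacking CHO cells. Measured by: DiI fluorescence, bottom read. Medium: Ham's F12 with 0.5% BSA, HEPES 25 mM, pH 7.4. Timing: 3 h uptake period with compound, 37 °C.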
# JMJD2C inh – inhibitors of GASC-1 histone demethylase, primary screen, biochemical, fluorescence, DELFIA europium; Lysine-specific demethylase 4C (Homo sapiens), Q9H3R0; GST-JMJD2C(1-420) H3K9me3 demethylation; inhibition, % at 2.35 µM; 330,000 compounds, 0.069% hits;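 active means more than half of a compound's replicate wells show inhibition beyond 50%, single wells judged on their own value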;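 further: signal counts dimethyl H3K9 product captured on neutravidin plate; 0% = median of DMSO wells and 100% = 0.3 times that DMSO median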
# GAA30 counter – GAA30 FXN promoter activators, confirmation, counter-screen for GAA850 frataxin promoter activator project, cell-based, luminescence, HEK293, lucGAA30, triplicate | shares compounds with FXN GAA850 act | AID 588350, 2011 | 1,900 compounds, 66% hits | HEK293 lucGAA30 FXN promoter luciferase, 24 h; DMSO = 0%, 5 µM ipriflavone = 100% | activation, % at 6 µM;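 active means mean activation above the mean of solvent-only control wells plus 3 SD, cut at about 22% in these data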;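 further: counterscreen of GAA850 promoter hits where activity marks nonselective or luminescence artifacts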
# FXN GAA850 conf – FXN GAA850 promoter activators in reporter cells, confirmation, cell-based, luminescence, HEK293 lucGAA850, triplicate | activation, % at 6 µM | AID 588351, 2011 | shares compounds with FXN GAA850 act | HEK293 lucGAA850 FXN promoter luciferase reporter, 24 h; 100% = activation by SAHA | 1,900 compounds, 86% hits;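 active means mean activation above a set limit taken from the primary screen, cut at about 8% in these data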;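 further: 0% = DMSO wells and 100% = 10 µM SAHA wells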
# An asterisk follows results filed as active; . = not tested or not shown.
SMILES,AHR activator,SR-BI HDL uptake,FXN GAA850 act,SR-BI DiI-HDL act,JMJD2C inh,GAA30 counter,FXN GAA850 conf
Cc1ccc(S(=O)(=O)Nc2ccc(OCC(=O)N3CCOCC3)cc2)c(C)c1NS(C)(=O)=O,-0.4,-4.2,-1.5,4.2,-5.4,.,.
O=C(COC(=O)/C=C/c1ccc([N+](=O)[O-])cc1)NC(c1ccccc1)c1ccccc1,3.9,0.0,2.0,0.0,-1.7,.,.
CC(Oc1ccc(Br)cc1Cl)C(=O)Nc1ccncc1 (stereo not given),1.5,2.4,1.3,-2.4,0.2,.,.
Cc1ccnn1CC(=O)N/N=C/c1cn[nH]c1-c1ccccc1,27.5,-2.9,0.4,2.9,-13.2,.,.
Cc1ccc(NC(=O)c2ccc(C)cc2)cc1,-2.2,24.9,-0.6,-24.9,1.8,.,.
N#CC1(c2ccc(NC(=O)c3ccccc3)cc2)CCCC1,32.8,20.7,4.1,-20.7,16.5,.,.
CC1CCCC(NC(=O)C2CCN(S(=O)(=O)c3cnc[nH]3)CC2)C1C (stereo not given),0.1,-12.6,0.7,12.6,-12.6,.,.
CC(=O)c1c(C)[nH]c(C(=O)Nc2ccc(C)c(C)c2)c1C,-16.1,39.8,1.6,-39.8,5.9,.,.
COc1cc(/C=N/Nc2ncnc3sc4c(c23)CCC4)ccc1O,.,59.9,19.7*,-59.9,-3.5,67.4*,19.9*
COCCCN(C(=S)NC(=O)C12CC3CC(CC(C3)C1)C2)c1c(N)n(Cc2ccccc2)c(=O)[nH]c1=O,1.7,-3.6,8.4*,3.6,-12.2,12.9,8.2*
Cc1cc(=O)[nH]c(SCC(=O)N2CCN(S(=O)(=O)c3ccccc3)C2)n1,-1.8,-8.4,1.4,8.4,6.4,.,.
O=C(CSc1nnc(COc2ccccc2)o1)N1CCN(c2ccccc2)CC1,5.7,18.4,-3.7,-18.4,-4.4,.,.
Cc1ccc(CNC(=O)CSc2nnc(CNC(=O)c3ccccc3)o2)cc1,-2.0,-12.6,0.6,12.6,14.9,.,.
CCOC(=O)[C@H]1[C@H]2COc3ccccc3[C@@H]2N2C(=O)c3c(C)cc(C)cc3NC(=O)[C@@]12C,5.9,33.9,11.0*,-33.9,3.1,27.6*,11.4*
C=CCSc1nnc(C)c(/C=C/Nc2ccc(Cl)cc2)n1,12.7,49.3,4.8,-49.3,-7.3,.,.
COc1cc(OC)cc(C(=O)Nc2ccc(Cn3ccnc3)cc2)c1,35.6,30.1,3.6,-30.1,6.0,.,.
OCC1OC(n2cnc3c(NC4CCCC4)ncnc32)C(O)C1O (stereo not given),0.5,-1.1,12.0*,1.1,5.9,38.8*,20.2*
COc1ccccc1NS(=O)(=O)c1cc(NC(=O)/C=C/c2cccs2)ccc1N1CCOCC1,30.7,12.6,9.9*,-12.6,-7.3,-8.7,5.9
O=C1[C@H](Cc2ccccc2)NCC=CC[C@H](c2ccco2)N1Cc1ccccc1,.,-40.8,11.4*,40.7,.,5.4,7.2
CCCCOC(=O)/C=C/c1ccc(OC(=O)OC)c(OC(=O)OC)c1,1.2,-25.9,10.2*,25.9,1.3,62.6*,31.6*
NC(=S)NN=C1c2ccccc2-c2cc(Br)ccc21,.,47.9,10.5*,-47.9,.,16.6,13.6*
Cc1[nH][nH]c(=O)c1C=Nc1ccc(C(F)(F)F)cc1,38.7,0.4,-0.2,-0.4,-0.6,.,.
O=[N+]([O-])/C=C\c1ccc(N2CCCC2)c(F)c1,.,1.5,8.6*,-1.5,7.3,18.5,31.2*
Cc1ccccc1C(=O)N1CCc2cc(-c3csc(NC(=O)CN4CCCC4)n3)ccc21,13.0,49.9,2.5,-49.9,4.6,.,.
COC(=O)Oc1ccc(/C=C/C(=O)OC(C)C)cc1OC(=O)OC,-3.6,-7.2,11.5*,7.2,22.1,51.5*,32.0*

# Source: PubChem (several laboratories)
